From ChEMBL document CHEMBL1156184, “Synthesis and biological evaluation of 4-(hydroxyimino)arylmethyl diarylpyrimidine analogues as potential non-nucleoside reverse transcriptase inhibitors against HIV” (Bioorg Med Chem, 2010)

Experiments:
[1] = Selectivity index, ratio of CC50 for human MT4 cells to EC50 for HIV2 ROD; format: toxicity, cell-based; details: read-out: Ratio CC50/EC50
Procedure, shortened: (§1)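 Selectivity index is CC₅₀ in uninfected MT-4 cells divided by EC₅₀ against the given strain (IIIB or ROD). Both values come from parallel 4-day MTT assays, with cells infected at a multiplicity of infection of 0.02.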

[2] = test system: Human immunodeficiency virus 2; test: Antiviral activity against HIV2 ROD infected in human MT4 cells assessed as protection from virus-induced cytopathogenicity after 4 days by MTT assay; format: functional, organism-based; details: Human immunodeficiency virus 2, ISOLATE ROD, MT4, 96 h
Procedure, shortened: (§2)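 MT-4 cells at 1 × 10⁵ cells/mL infected with HIV (IIIB or ROD) at a multiplicity of infection of 0.02, using virus stocks titrated in MT-4 cells as CCID₅₀. Compound present during a 4-day incubation at 37 °C. Viable cells counted by MTT. EC₅₀ is the concentration protecting cells against viral cytopathogenicity by 50%. Values are means of at least two separate experiments.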

[3] = test system: Human immunodeficiency virus 1; test: Antiviral activity against HIV1 3B infected in human MT4 cells assessed as protection from virus-induced cytopathogenicity after 4 days by MTT assay; format: functional, organism-based; details: Human immunodeficiency virus 1, 3B, MT4, 96 h; procedure, shortened: as §2
[4] = Cytotoxicity against human MT4 cells after 4 days by MTT assay; format: cell-based
Procedure, shortened: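 Uninfected MT-4 cells were run in parallel with the antiviral assay: 4 days at 37 °C with compound, then viability read by MTT. CC₅₀ is the concentration that reduces viability of uninfected cells by 50%. Values are means of at least two separate experiments.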

[5] = Selectivity index, ratio of CC50 for human MT4 cells to EC50 for HIV1 3B; format: toxicity, cell-based; details: read-out: Ratio CC50/EC50; procedure, shortened: as §1
[6] = test system: Human immunodeficiency virus 1; test: Antiviral activity against HIV1 expressing reverse transcriptase K103N/Y181C double mutant infected in human MT4 cells assessed as protection against virus-induced cytopathogenicity after 4 days by MTT assay; format: functional, organism-based; details: Human immunodeficiency virus 1, MT4, 96 h
Procedure, shortened: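 RES056 strain (carries K103N and Y181C), titrated in MT-4 cells as CCID50. MT-4 cells at 1 × 10⁵ cells/mL infected at MOI 0.02 and incubated 4 days at 37 °C with compound. Viable cells counted by MTT. EC50 is the concentration protecting cells by 50% against viral cytopathogenicity. Values are means of at least two separate experiments.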

[7] = test system: Human immunodeficiency virus 1; test: Ratio of nevirapine EC50 to compound EC50 for HIV1 3B infected in human MT4 cells; format: functional
[8] = test system: Human immunodeficiency virus 1; test: Ratio of delavirdine EC50 to compound EC50 for HIV1 3B infected in human MT4 cells; format: functional

Structure (SMILES)	selectivity ratio [1]	EC50 [2] [µM]	EC50 [3] [µM]	CC50 at 96 h [4] [µM]	selectivity ratio [5]	EC50 [6] [µM]	Ratio EC50 [7]	Ratio EC50 [8]
Cc1ccccc1/C(=N/O)c1ccnc(Nc2ccc(C#N)cc2)n1	< 1	> 29.9	0.048	29.9	619	≥ 1.59		
N#Cc1ccc(Nc2nccc(/C(=N\O)c3cccc(Br)c3)n2)cc1	< 1	> 23.5	0.362	23.5	65	> 23.5		
N#Cc1ccc(Nc2nccc(/C(=N\O)c3ccccc3)n2)cc1	< 1	≥ 14	0.569	14	24.6	5.6		
Cc1cccc(/C(=N/O)c2ccnc(Nc3ccc(C#N)cc3)n2)c1	< 1	≥ 11.6	0.032	20	626	4.52		
Cc1ccnc2c1NC(=O)c1cccnc1N2C1CC1 [NEVIRAPINE]			0.2	> 15	> 75	> 15		
N#Cc1ccc(Nc2nccc(/C(=N\O)c3ccc4ccccc4c3)n2)cc1	< 1	> 14.3	0.047	31.6	673	> 14.3		
N#Cc1ccc(Nc2nccc(/C(=N\O)c3ccccc3Cl)n2)cc1	< 1	> 12.6	0.013	12.6	997	> 12.6		
N#Cc1ccc(Nc2nccc(/C(=N\O)c3ccc(Cl)cc3)n2)cc1	≤ 2	≥ 7.33	0.083	17.2	209	≥ 7.62		
COc1cccc(/C(=N/O)c2ccnc(Nc3ccc(C#N)cc3)n2)c1	3.67	8.31	0.025	30.5	1220	8.72	8	29
COc1ccc(/C(=N/O)c2ccnc(Nc3ccc(C#N)cc3)n2)cc1	≤ 11	≥ 4.72	0.013	50.2	3790	10.3		
N#Cc1ccc(Nc2nccc(/C(=N\O)c3cccc4ccccc34)n2)cc1	< 1	> 33.1	0.039	33.1	844	> 33.1		
N#Cc1ccc(Nc2nccc(/C(=N\O)c3ccc(F)cc3)n2)cc1	> 19	19.9	0.827	> 377	> 456	13.8		
CC(C)Nc1cccnc1N1CCN(C(=O)c2cc3cc(NS(C)(=O)=O)ccc3[nH]2)CC1 [DELAVIRDINE]			0.72	> 43.8	> 62	> 43.8		
N#Cc1ccc(Nc2nccc(/C(=N\O)c3ccccc3F)n2)cc1	< 1	> 5.67	0.053	5.67	106	> 5.67		
Cc1ccc(/C(=N/O)c2ccnc(Nc3ccc(C#N)cc3)n2)cc1	≤ 2	≥ 6.54	0.006	13.3	2390	≥ 5.1		
Cc1cc(C)cc(/C(=N/O)c2ccnc(Nc3ccc(C#N)cc3)n2)c1	≤ 4	≥ 8.96	0.047	35.9	756	7.89		
N#Cc1ccc(Nc2nccc(/C(=N\O)c3cccc(Cl)c3)n2)cc1	≤ 4	≥ 7.3	0.298	30.4	102	> 14.9		
O=C1Nc2ccc(Cl)cc2[C@@](C#CC2CC2)(C(F)(F)F)O1 [EFAVIRENZ]				> 6.34		0.18		
N#Cc1ccc(Nc2nccc(/C(=N\O)c3cccc(F)c3)n2)cc1	≤ 2	≥ 8.33	0.225	15.3	67.9	≥ 6.7		
N#Cc1ccc(Nc2nccc(/C(=N\O)c3ccc(Br)cc3)n2)cc1	≤ 5	≥ 4.97	0.127	26	205	≥ 7.21		
N#Cc1ccc(Nc2nccc(/C(=N\O)c3ccccc3Br)n2)cc1	< 1	> 13.2	0.005	13.2	2500	> 13.2		
CC(C)(C)c1ccc(/C(=N/O)c2ccnc(Nc3ccc(C#N)cc3)n2)cc1	< 1	≥ 33.7	0.144	33.7	234	7.2		
